This is an account of results in the EternaBench riboswitch data.

For this series, the system named is MS2 coat protein. As to the kind of experiment: apparent Kd, MS2 coat protein; higher = weaker binding; RNA-MaP array; FMN 200 µM where present. The essentials:
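Stalled E. coli RNA polymerase transcribed the designs on Illumina sequencing-chip clusters. SNAP-549-labelled MS2 coat protein was titrated from 0.7 or 1.5 nM, doubling to 3 µM, without and then with constant ligand, in 100 mM Tris-HCl pH 7.5, 80 mM KCl, 4 mM MgCl2, BSA, DTT, yeast tRNA and Tween-20. Per-cluster binding curves were fitted to green signal normalised to red-channel RNA signal and control-cluster median Fmax. The apparent Kd is the median of the filtered fits.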

Where [1] appears, read: designed as: OFF switch for flavin mononucleotide, no ligand.
Where [2] appears, read: ligand present: flavin mononucleotide, designed as: OFF switch for flavin mononucleotide.
Where [3] appears, read: designed as: ON switch for flavin mononucleotide, no ligand.
Setting [4] is: ligand present: flavin mononucleotide, designed as: ON switch for flavin mononucleotide.

Turning to “UUAUAUAGUGUGAGGAUAUGCUGGUCCUUGGAUCAGCAGAAGGCACAUGAGGAUCACCCAUGUAGUUUAUUAUU”, the “apparent Kd” value under setting [1] was found to be 30.2 nM and the “apparent Kd” value under setting [2] was determined as 130 nM.

As for “UGGUACAUGAGGAUCACCCAUGUAAGAGCCCUCAUGCGAUGUAGAAGGAUAAUGCGAGUAGUGCUAUAGGAUAUACAUGAGUUU”, the “apparent Kd” value under setting [1] was determined as 225 nM and the “apparent Kd” value under setting [2] was 207 nM.

“GGGUGCCCUGCAGAAGCGACAUGAGGAUCACCCAUGUAACGUAGAAGGGCCCGGAACUAAGGUGGGCAGGAUAUACUGUUAGGU”: the “apparent Kd” value under setting [1] turned out to be 6.76 nM. For “AAUCUGUGAGGAUAUGGUGAGUAGUGCCUGAGCGCUGCUCACCAGAAGGCACAUGAGGAUCACCCAUGUAUGAA”, the “apparent Kd” value was 31.2 nM under setting [1] and 99.6 nM under setting [2]. With “UAGAGUCUUGAGGAUAUUGGUACGUACCGGUCCCAAGAAGGCGAGACAUGAGGAUCACCCAUGUGACCGUGAGC”, the “apparent Kd” value was 31.9 nM under setting [1] and 47.8 nM under setting [2]. Regarding “UUGAAUUGAAACAUGAGGAUCACCCAUGUGUCAUAAUUGACAUAGGAUAUGCUUAUACUUUUAAAGCAGAAGGAUGACGAUACU”, the “apparent Kd” value under setting [3] turned out to be 23.8 nM and the “apparent Kd” value under setting [4] was found to be 8.8 nM. In the case of “CCUCAUAUUUAGGAUAUGAUUGGUAAUUAUUAGUUAGAAGGAGGUACAUGAGGAUCACCCAUGUAAUAUUUAAA”, the “apparent Kd” value is, setting by setting: under setting [1], 21.5 nM; under setting [2], 21.2 nM. In the case of “UGGUCAUGAUCAGGAUAUUAACAUGGGCUACAUUGAGAAGGGAUAGUGAGAUACGAACUGAACGACAUGAGGAUCACCCAUGUA”, the “apparent Kd” value is, setting by setting: under setting [3], 59.7 nM; under setting [4], 44 nM.

For the sequence “CAACUGAGCGUAAAUUACCUGAACAUGAGGAUCACCCAUGUGGAGGAUAUUGACUUAGCAAAACUCGAGAAGGCCACUGGGUAG”, the “apparent Kd” value by setting is: under setting [1], 44.6 nM; under setting [2], 18.5 nM. Consider “CCCAGGUCAUCUCCCGGGAACAACAUGAGGAUCACCCAUGUCUAGGAUAUCCACCAGUCAAUAAAGGAGAAGGAGACGGUGGUU”, for which the “apparent Kd” value by setting is: under setting [1], 29.3 nM; under setting [2], 31.9 nM. With “CUAAUGUGAGGAUAUGGUGUUGAUCACAGGAAGGAGAUUCUCCAGAAGGCACAUGAGGAUCACCCAUGUAGUGA”, the “apparent Kd” value worked out at 163 nM under setting [1] and 142 nM under setting [2]. Take “GUAGCAUACAGAGGAUAUUCAAACCGGAAACGGAACAUGAGGAUCACCCAUGUGGCGAAAGCCAGGGAGAAGGCUGAAUGCUAC”: the “apparent Kd” value reads like this: under setting [3], 44.5 nM; under setting [4], 16.8 nM.

For the sequence “AUCCGGGCUAACAUGAGGAUCACCCAUGUGUUAUACUUAAUAUAGGAUAUGUUUAUACUUUUUGGGCAGAAGGAUGGCCCGGAU”, the “apparent Kd” value reads like this: under setting [3], 83.1 nM; under setting [4], 68.8 nM.

As for “GGUGAAUGAACAUGAGGAUCACCCAUGUCCAGGAAACUGAAUGAGGAUAUCCAUAGCAAAGCUAUGGAGAAGGCAUGGGUCACC”, the “apparent Kd” value is, setting by setting: under setting [3], 562 nM; under setting [4], 241 nM. For “ACGUGUCGUGUAGGAUAUGACACAGGAAACUGGUCAGAAGGACAUGAGGAUCACCCAUGUAAAAUGUUUAAGAAUGACGUAUGC”, the “apparent Kd” value worked out at 49.3 nM under setting [1] and 94.9 nM under setting [2]. Consider “ACAUACUUUCGAGGAUAUCGGUGAUAUAUUUAACGAGAAGGCGAUAAAAGAUAUAAACUUAUAGACAUGAGGAUCACCCAUGUA”, for which the “apparent Kd” value by setting is: under setting [3], 27.4 nM; under setting [4], 27.1 nM. In the same order, the values of “GGACGACACAUCUACAUGAGGAUCACCCAUGUCGAAAGACAUGAGGAUAUGCAUCCUAAUUGGAUGCAGAAGGCAUGGUCGUCC” are 1210 nM and 70.3 nM. Consider “GUACUGUAGUGAGGAUAUACGAGUGCGAUAGCACGGCGAUCCAUUUAUACAUGAGGAUCACCCAUGUAGAAGGCACUUCAGUAC”, for which the “apparent Kd” value is, setting by setting: under setting [1], 6.15 nM; under setting [2], 65.6 nM. For the sequence “GUGCAAACAUGAGGAUAUGUAUUAAAUAAUAAUACAGAAGGCAUGUCAAAUGACAUGAGGAUCACCCAUGUUGGCAAAAUGCGC”, the “apparent Kd” value under setting [3] was found to be 144 nM and the “apparent Kd” value under setting [4] is 29.7 nM. Take “UUCAAGGAAGGAUAUCUCGGCCCGGACAUGAGGAUCACCCAUGUUGUUUUUAGAUUCGUGAGAGAAGGUCUUAUAU”: the “apparent Kd” value came out at 38.8 nM under setting [1] and 26.5 nM under setting [2].

For “GGGUUCAUGUAAGGAUAUGUAUUGUUAAUCGGAGCAGAAGGUACAUGAGGAUCACCCAUGUCAACCUAGAGCAGGGCUUCUUAA”, the “apparent Kd” value by setting is: under setting [1], 23.7 nM; under setting [2], 45.2 nM.

Turning to “AGCUGUGGCCGAGGAUAUCACGAACCAUGGAAAACCAUGGAACUCAAACAUGAGGAUCACCCAUGUGAGAAGGCGGUCUCAGCA”, the “apparent Kd” value under setting [1] was 21.1 nM and the “apparent Kd” value under setting [2] came to 15.9 nM. As to “GGAUAGGACAGAGGAUAUACCGAUAGGAUCUACUAUCGAAGAAUCCUCACAUGAGGAUCACCCAUGUAGAAGGCUGUCCUAUCG”, the “apparent Kd” value under setting [1] amounted to 40.3 nM and the “apparent Kd” value under setting [2] is 646 nM. In the case of “GUAGGGUCAGGAUAUACGGGCGGGAGGAUGUAGUGGAGUUGGUAGAAGGGACAUGAGGAUCACCCAUGUGAGAA”, the “apparent Kd” value was found to be 30.7 nM under setting [1] and 27.8 nM under setting [2]. Take “ACAUGAGGAUCACCCAUGUUCACAUAGGAUAUUGAUUAUAUUGGAUAUAGAAUAUUUAUAAUACACAAGAAGGAUGCAAGAUGG”: the “apparent Kd” value is, setting by setting: under setting [3], 16.4 nM; under setting [4], 13.5 nM. For the sequence “GGAGCCGGCCUAGGAUAUUUCAUAAUAUUACAUGAGGAUCACCCAUGUAGGCCAGAAGGCCUUGGGAAGAAGGAGGUCGGCUCC”, the “apparent Kd” value reads like this: under setting [3], 42.6 nM; under setting [4], 15.9 nM. In the case of “UGGUACUAGGGAGGAUAUGGGAAGAUACAUGAGGAUCACCCAUGUUUAAGAAUGCCGAGAGGCAACUAGAAGGCCCUAGUAACU”, the “apparent Kd” value is 461 nM under setting [3] and 20.2 nM under setting [4]. Regarding “GUUUCACAUGAGGAUCACCCAUGUGAGGAUAUCUAUUUGUUAACCGUAGUUAAUAGAUAGAGAAGGCGCGUGAU”, the “apparent Kd” value under setting [1] stood at 69 nM and the “apparent Kd” value under setting [2] stood at 74.5 nM.

On to “UUGUUUCGUCAUUAACAUGAGGAUCACCCAUGUAUCGUCUCAAAGGAUAUAUAUGCUUGUUUGCUAUAGAAGGUUGAUUGUUGU”, for which the “apparent Kd” value reads like this: under setting [3], 71.2 nM; under setting [4], 67.2 nM. As to “CAUCUGUGAGGAUAUGGUGAGUAGUGCCUGAGCGCUGCUCACCAGAAGGCACAUGAGGAUCACCCAUGUAUGAA”, the “apparent Kd” value reads like this: under setting [1], 52.6 nM; under setting [2], 214 nM. In the same order, the values of “CUUAUGUCAGGAUAUCAGUAGUAAAAAAAAAAAAUUACUACUGAGAAGGGACAUGAGGAUCACCCAUGUCCAUU” are 30.9 nM and 31.2 nM. Regarding “GAGUGGAAGGCCGCUACAUGAGGAUCACCCAUGUGCUAAGCACAGGAUAUCGCGCUAGCCCGGCGCGAGAAGGGUGACGGCCUU”, the “apparent Kd” value under setting [3] came to 577 nM and the “apparent Kd” value under setting [4] amounted to 276 nM. For “UGUCGGAGCAGAGGAUAUUACAUGAGGAUCACCCAUGUAUGAACCAAUAGCUGGAAACAGCAAUGUAAGAAGGCUGCUCCGAUA”, the “apparent Kd” value under setting [1] is 11.8 nM and the “apparent Kd” value under setting [2] was found to be 166 nM. For “UAGUGAUUGCAAGGAUAUGCUUGUGUUUUAUUUUUUUUAAUAUCUAACAUGAGGAUCACCCAUGUGCAGAAGGUGCUUGAUUUG”, the “apparent Kd” value amounted to 47.8 nM under setting [3] and 48.8 nM under setting [4]. For “UGUGCUAUGUAGAAGGCAGAUCUGAUUCAGAUCUGAGGAUAUACAUGAGGAUCACCCAUGUUAUGCACCAGCACGAGAGUGCAA”, the “apparent Kd” value by setting is: under setting [1], 8.13 nM; under setting [2], 16 nM.

Regarding “GUGGGUCGGGAGGAUAUUCGGGCUCAUGGGCUUGGAGAAGGCUCGACAUGAGGAUCACCCAUGUAAGUGUUCUU”, the “apparent Kd” value under setting [1] stood at 50 nM and the “apparent Kd” value under setting [2] amounted to 621 nM. Turning to “AACAGACAUGAGGAUCACCCAUGUGAAAACGUACAAGGAUAUGUGUGGAAACCGUACUAUACAGAAGGUGUCUGUC”, the “apparent Kd” value worked out at 41.3 nM under setting [3] and 72.5 nM under setting [4]. As to “UGUGUUAUUGGAGGAUAUCGAUAUCAAACAUGAGGAUCACCCAUGUUGAGGAUCACACAUGUCCAUGAGAAGGCCGACGUAGUG”, the “apparent Kd” value was found to be 10.5 nM under setting [3] and 10.5 nM under setting [4]. As for “GGAUCGUAUGUCAGGAUAUGCCACUGGAUACAGUGGUAGAAGGGACAUGAGGAUCACCCAUGUCCUACCGAUCC”, the “apparent Kd” value reads like this: under setting [1], 12.5 nM; under setting [2], 14.4 nM. On to “CGAUAGGACAGAGGAUAUACGUGCUAGAGAUACUAGCAAAAUUUCCUCACAUGAGGAUCACCCAUGUAGAAGGCUGUCCUAUCG”, for which the “apparent Kd” value is, setting by setting: under setting [1], 15.6 nM; under setting [2], 439 nM.

In the case of “UUAUUACGAGGAUAUCGUUUUUAUCACAUGAGGAUCACCCAUGUAAUUUAUGUUUCGUUUCGAGAAGGCGUUUGUU”, the “apparent Kd” value was 23.4 nM under setting [1] and 19.6 nM under setting [2]. As to “UCCAUGUUAGGAUAUUACAUGCAGGCUGUAACACGCCGGUGUAAGAAGGAACAUGAGGAUCACCCAUGUGUCGU”, the “apparent Kd” value under setting [1] amounted to 68 nM and the “apparent Kd” value under setting [2] was found to be 137 nM.

For the sequence “GCAUGGAAAGUGAGGAUAUACCACUGGAUACAGUGGUAGAAGGCACAUGAGGAUCACCCAUGUUUCUACCAUGC”, the “apparent Kd” value was 13.4 nM under setting [1] and 19.1 nM under setting [2].

With “GCCAUCGCAUGAGGAUAUAAUCGGGUUUCCCGUUUAGAAGGCAUGUCAUAAGACAUGAGGAUCACCCAUGUAGUUAAGAUGGCA”, the “apparent Kd” value turned out to be 471 nM under setting [3] and 27 nM under setting [4].

For the sequence “GUUUCGUGAGGAUAUGUGGCUUCGAUCGUGCGAAAGAGGCUACAGAAGGCACAUGAGGAUCACCCAUGUUCCUC”, the “apparent Kd” value under setting [1] stood at 38.2 nM and the “apparent Kd” value under setting [2] stood at 536 nM.

As for “ACCAUUUACUAAUCCUCUAUACAUGAGGAUCACCCAUGUUUUGAGGAUAUCAUCGUUCGCCGCGUUGAGAAGGCAAAACAUUCG”, the “apparent Kd” value came to 18.7 nM under setting [1] and 52.9 nM under setting [2].

As to “GGUCCAUCAUGAGGAUAUGGCACCUUAUUGGUGCCAGAAGGCAUGUCUAUAGACAUGAGGAUCACCCAUGUGAUAAAUUGGACC”, the “apparent Kd” value worked out at 523 nM under setting [3] and 49.9 nM under setting [4]. As for “CUCUUGGCAGGAUAUGCUCUUUUAGACAUGAGGAUCACCCAUGUGCUCAUUCCUUCUUUUGCAGAAGGGCCUUAAC”, the “apparent Kd” value runs as follows: under setting [1], 73 nM; under setting [2], 54.7 nM.

One may read the apparent Kd as a dissociation constant that holds for the conditions of the assay.
